Columns and labels:
[1] = biological target: Estrogen receptor (Bos taurus) (UniProt Q9XSB5+P49884); test: Relative binding affinity to calf uterine estrogen receptor; type: protein assay
How it was run: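 Calf uterine cytosol (105000g supernatant, 3 mg/mL protein in the assay) in Tris/EDTA/NaN3 buffer pH 7.5, with 5 nM 17β-[3H]estradiol and competitor at 10^-9–10^-5 M. Incubated 18 h at 4 °C; bound and free ligand separated with dextran-coated charcoal. Nonspecific binding defined with 5 μM estradiol. RBA = ratio of molar concentrations of estradiol and compound giving 50% displacement × 100.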

[2] = biological target: T1, Estrogen receptor (Mus musculus) (UniProt O08537+P19785); test: Anti-uterotrophic effect in mice at 125 ug; type: functional
T1 sequence (O08537 whole entry, looked up): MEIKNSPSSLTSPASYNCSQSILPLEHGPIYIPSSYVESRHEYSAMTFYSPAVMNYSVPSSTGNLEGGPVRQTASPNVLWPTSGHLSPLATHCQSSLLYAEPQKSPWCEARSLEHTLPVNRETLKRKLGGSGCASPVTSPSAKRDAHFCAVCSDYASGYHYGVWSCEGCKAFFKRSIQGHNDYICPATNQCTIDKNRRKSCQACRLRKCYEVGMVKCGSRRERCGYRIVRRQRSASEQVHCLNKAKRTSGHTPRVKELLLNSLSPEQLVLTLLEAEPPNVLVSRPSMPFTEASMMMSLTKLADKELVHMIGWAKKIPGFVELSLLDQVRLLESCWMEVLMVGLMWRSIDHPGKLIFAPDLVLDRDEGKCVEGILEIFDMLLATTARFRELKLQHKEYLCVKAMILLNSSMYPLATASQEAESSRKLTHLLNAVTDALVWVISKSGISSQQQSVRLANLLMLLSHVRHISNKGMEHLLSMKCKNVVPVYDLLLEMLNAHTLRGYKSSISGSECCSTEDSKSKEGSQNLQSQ
T1 sequence (P19785 whole entry, looked up): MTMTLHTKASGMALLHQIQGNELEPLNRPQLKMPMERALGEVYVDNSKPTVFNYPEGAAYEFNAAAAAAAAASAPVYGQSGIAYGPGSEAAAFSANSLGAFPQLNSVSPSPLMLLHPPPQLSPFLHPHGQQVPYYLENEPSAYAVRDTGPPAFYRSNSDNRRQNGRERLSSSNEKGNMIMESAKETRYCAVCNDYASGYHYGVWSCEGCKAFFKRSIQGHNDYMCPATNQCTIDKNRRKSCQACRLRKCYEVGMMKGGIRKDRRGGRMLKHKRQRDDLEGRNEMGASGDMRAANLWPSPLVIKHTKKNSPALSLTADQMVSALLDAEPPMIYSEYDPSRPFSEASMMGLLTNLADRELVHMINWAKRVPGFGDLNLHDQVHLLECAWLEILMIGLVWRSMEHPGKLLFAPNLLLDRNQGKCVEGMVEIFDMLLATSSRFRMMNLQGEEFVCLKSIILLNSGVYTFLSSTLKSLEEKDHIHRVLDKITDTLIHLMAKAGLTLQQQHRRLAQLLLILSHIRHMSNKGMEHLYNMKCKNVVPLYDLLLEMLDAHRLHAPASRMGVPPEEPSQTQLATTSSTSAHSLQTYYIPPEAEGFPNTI
How it was run: (§1)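 Immature female NMRI mice (20 days old), groups of 6-10, injected sc in olive oil (100 μL/animal) on three consecutive days with test compound plus 0.4 μg estrone per animal and day. Killed 24 h after last injection; uteri fixed in Bouin solution, dried at 100 °C for 24 h. Relative uterine weight = uterine dry weight (mg)/body weight (g) × 100; mean of six animals ± SD.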

[3] = biological target: T1, Estrogen receptor (Mus musculus); test: Anti-uterotrophic effect in mice at 25 ug; type: functional; how it was run: as §1
[4] = biological target: T1, Estrogen receptor (Mus musculus); test: Anti-uterotrophic effect in mice at 5 ug; type: functional; how it was run: as §1
[5] = biological target: T1, Estrogen receptor (Mus musculus); test: Uterotrophic effect in mice at 125 ug; type: functional, tissue-based; settings: Uterus
How it was run: (§2)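 Immature NMRI female mice, 20 days old, groups of 6-10, received test compound in olive oil (100 μL/animal) sc on three consecutive days; vehicle controls were included. At 24 h after the last dose, uteri were fixed in Bouin solution and dried at 100 °C for 24 h. Read-out was uterine dry weight (mg)/body weight (g) × 100, mean of six animals ± SD.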

[6] = biological target: T1, Estrogen receptor (Mus musculus); test: Uterotrophic effect in mice at 25 ug; type: functional, tissue-based; settings: Uterus; how it was run: as §2
[7] = biological target: T1, Estrogen receptor (Mus musculus); test: Uterotrophic effect in mice at 5 ug; type: functional, tissue-based; settings: Uterus; how it was run: as §2
[8] = biological target: T1, Estrogen receptor (Mus musculus); test: Percent inhibition of uterotrophic effect in mice at 125 ug dose; type: functional
How it was run: (§3)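 Mice were immature female NMRI (20 days old) given sc injections in olive oil on three consecutive days, each containing 0.4 μg estrone plus test compound. Uteri were weighed dry 24 h after the last injection. Antagonism (%) = 100 − [(W_S,T − W_V)/(W_S − W_V) × 100], with relative uterine weights from estrone+compound, estrone alone and vehicle controls. Significance was tested by Mann-Whitney U test.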

[9] = biological target: T1, Estrogen receptor (Mus musculus); test: Percent inhibition of uterotrophic effect in mice at 25 ug dose; type: functional; how it was run: as §3
[10] = biological target: T1, Estrogen receptor (Mus musculus); test: Percent inhibition of uterotrophic effect in mice at 5 ug dose; type: functional; how it was run: as §3
[11] = biological target: T1, Estrogen receptor (Mus musculus); test: Anti-uterotrophic effect in mice at 1 ug; type: functional; how it was run: as §1
[12] = biological target: T1, Estrogen receptor (Mus musculus); test: Uterotrophic effect in mice at 1 ug; type: functional, tissue-based; settings: Uterus; how it was run: as §2
[13] = biological target: T1, Estrogen receptor (Mus musculus); test: Percent inhibition of uterotrophic effect in mice at 1 ug dose; type: functional; how it was run: as §3

relative binding affinity (RBA) [1]	Relative uterine weight [2]	Relative uterine weight [3]	Relative uterine weight [4]	Relative uterine weight [5]	Relative uterine weight [6]	Relative uterine weight [7]	inhibition [8] [%]	inhibition [9] [%]	inhibition [10] [%]	Relative uterine weight [11]	Relative uterine weight [12]	inhibition [13] [%]	Compound
10	18	47.7	51.2	17.4	21.8	19.5	102	18	8				CC1=C(c2ccc(O)cc2)C(CCCCCCN2CCOCC2)c2ccc(O)cc21 (stereo unspecified)
25	16.2	15	30.1	16.9	12.4	11.9	99	102	68	65.9	10.9		CC1=C(c2ccc(O)cc2)C(CCCCCCN)c2ccc(O)cc21 (stereo unspecified)
14	30.9	52.5	46	22.4	18.2	16.1	61		23				CCN(CC)CCCCCCC1C(c2ccc(O)cc2)=C(C)c2cc(O)ccc21 (stereo unspecified)
	8.9	14.4	15.4	14.1	13.9	9	117	103	100	45.8	12.5	20	CC1=C(c2ccc(O)cc2)C(CCCCCCN2CCCC2)c2ccc(O)cc21 (stereo unspecified)
2.3													Oc1ccc(C2=Cc3cc(O)ccc3C2CCCCCCN2CCCC2)cc1 (stereo unspecified)
11													CC1=C(c2ccc(O)cc2)C(CCCCCCCN)c2ccc(O)cc21 (stereo unspecified)
1.3													Oc1ccc(C2=Cc3cc(O)ccc3C2CCCCCCN2CCCCC2)cc1 (stereo unspecified)

Continued, molecule first:

Compound	relative binding affinity (RBA) [1]	Relative uterine weight [2]	Relative uterine weight [3]	Relative uterine weight [4]	Relative uterine weight [5]	Relative uterine weight [6]	Relative uterine weight [7]	inhibition [8] [%]	inhibition [9] [%]	inhibition [10] [%]	Relative uterine weight [11]	Relative uterine weight [12]	inhibition [13] [%]
CC1=C(c2ccc(O)cc2)C(CCCCCCN(C)C)c2ccc(O)cc21 (stereo unspecified)	12												
CNCCCCCCC1C(c2ccc(O)cc2)=C(C)c2cc(O)ccc21 (stereo unspecified)	27	33.7		38.1	34		22.8	59		49		14.4	
CC1=C(c2ccc(O)cc2)C(CCCCN2CCCC2)c2ccc(O)cc21 (stereo unspecified)	3.6	25.5	16.2	47.6	6.4	6.4	8	53	78		43.7	7.6	5
CC1=C(c2ccc(O)cc2)C(CCCCCCCCN2CCCC2)c2ccc(O)cc21 (stereo unspecified)	7.6												
CC1=C(c2ccc(O)cc2)C(CCCCCCN2CCCCC2)c2ccc(O)cc21 (stereo unspecified)	23	22.3		28.9	24.7	21.4	19.7	98		71			
CC1=C(c2ccc(O)cc2)C(CCCCCCNCc2ccccc2)c2ccc(O)cc21 (stereo unspecified)	15	40.8	44.6	53.2	34	23.6	17.8	51	43	25			
